Measured values from the RNAGym collection of RNA variant scans (doi:10.1126/science.aae0568).
This sample holds only a part of the variants without activity.

B1: tRNA (parent)
chain: GUUCCGUUGGCGUAAUGGUAACGCGUCUCCCUCCUAAGGAGAAGACUGCGGGUUCGAGUCCCGUACGGAACG

Variants of: B1
Test: yeast fitness relative to wild type (ratio to wild type); higher = fitter; tRNA-Arg(CCU), competitive growth, 37 C, YPD
Outline: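 Amplicons of the tRNA-Arg(CCU) gene were sequenced, 100-nucleotide paired-end, from the start population and from each end population of a pooled yeast competition. The competition, in six parallel replicates, lasted 24 hours in YPD at 37°C. Fitness relative to wild type was calculated from changes in genotype frequencies. Genotypes had to have ≥ 100 starting reads, and estimates < 0.5 were set to 0.5.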

Variant	yeast fitness
C11U A21U G68C	0.69
C11U C46U U59C	0.767
C11U A21G U35C	0.538
C11U G18C A43C G52A	≤ 0.5
C11U C34A A36C G68C	≤ 0.5
C11U C24G C27G G52A	0.551
C11U A14C A37C	0.544
C11U C60G	0.607
C11G U26A C30U G48A U54A C55G A65U	0.664
C11U A20U U32A G39A A65C	≤ 0.5
C11U A21U C27A	0.576
C11U A21G U64C	0.945
C11U A15G U32A C49A G56C	≤ 0.5
C11U G39C C46U	0.756
C11U G25C C29G A43G C49G	0.546
C11U A15U U26C C49A	≤ 0.5
C11U C55A G58C	≤ 0.5
C11U A36G G48C A65C	0.675
C11U C29U C30G	0.549
C11G U47A C61G	≤ 0.5
C11U C31G C34G A43U G68C	0.571
C11U C30A C49U G67U	≤ 0.5
C11U C29G C31U G58U A65G G67A	≤ 0.5
C11U C61G	0.638

Variant	yeast fitness
C11U C61A	0.869
C11U C22A	0.882
C11U C27U C31A U35C G48U C55G C66U A70C	≤ 0.5
C11U A43U A70U	0.764
C11U A14U C27U A40G	≤ 0.5
C11U A37C G56A	≤ 0.5
C11U A14U C24G G44A C49U G67U	≤ 0.5
C11U C33G A36U A42G	≤ 0.5
C11U C30A G39A U47A G63C	≤ 0.5
C11U C29U C49A	≤ 0.5
C11U A15G C27G	0.544
C11U A36U C60A	≤ 0.5
C11U G12A A14G U53C	≤ 0.5
C11U C30U C34G G68C	≤ 0.5
C11U C31U C60A U64A	≤ 0.5
C11U A15G C46U	0.961
C11U A45C C49U	0.765
C11U A14G U35C C60G	≤ 0.5
C11U C34U G41A	≤ 0.5
C11U A15U U19G A20G G67C	≤ 0.5
C11U A14U A40G A42C	≤ 0.5
C11U C33U G48A	0.58
C11U C33U A43G	0.595
C11U C24G C33A A40C	0.955

Variant	yeast fitness
C11U A36G A70G	0.672
C11U C31A G67A	≤ 0.5
C11U A43G A57U	0.568
C11G U28C	0.653
C11U A36G G44A C46U	0.993
C11U A21U G50C	0.788
C11U C27A	0.791
C11U C34U G38A G44C	0.541
C11U C22U U54C	0.639
C11U C29A U59G	≤ 0.5
C11U A21U G39C C55U	≤ 0.5
C11G U28C C60A G67A	0.567
C11G U35A C66G	≤ 0.5
C11U A43U	0.907
C11U A43C	0.686
C11U A21G C62U	0.648
C11G U19G A45C	≤ 0.5
C11U G39C	0.68
C11U C27U C31A U35C C55G C66U A70C	0.512
C11G U16A U26A C34U C55G	≤ 0.5
C11G U28A G39A	≤ 0.5
C11U G18A C62A A70C	≤ 0.5
C11U C27G A43U	0.52
C11U C27G A43C	0.577

Variant	yeast fitness
C11U C31G U64G A69G	0.842
C11U A14C A15G U26A C34A G63A	≤ 0.5
C11U C22U G38A U54C	≤ 0.5
C11U C22G C34A C49U	≤ 0.5
C11U C22U G44C	0.553
C11U A14G C27G C31U G68C	≤ 0.5
C11U C22G U59C	0.575
C11U A15U G38A	≤ 0.5
C11U A21C A43G	≤ 0.5
C11U C30A C55G A57C	≤ 0.5
C11U C49G	0.892
C11U A57U	0.677
C11U G12A C27U G52A C62U	≤ 0.5
C11U G25A C62U A70C	0.67
C11U C30U U47A G67C	≤ 0.5
C11U A40C G51A C61U A69C	≤ 0.5
C11U A20U A36G C55G	≤ 0.5
C11U C27G A36G G63C C66U	≤ 0.5
C11U A45U G58C A69C	≤ 0.5
C11U C22G G52C G56C	≤ 0.5
C11U A37C C46G C60U C61A	0.536
C11U C31A C55G C60A A70G	0.535
C11G U26A U54C	≤ 0.5
C11G U16C A21U C30G G50C	≤ 0.5

Variant	yeast fitness
C11U C34G A42C	≤ 0.5
C11U A14G A37C	0.737
C11U A37C C66U	0.611
C11U G23A	0.952
C11U G12A C31U U53C G63A A65C	≤ 0.5
C11U C29G C33U G39U C60U A65U A69U	≤ 0.5
C11U C31A A42G C55A	≤ 0.5
C11U A14C	0.745
C11U A14G	0.865
C11G U16C A21U	≤ 0.5
C11U C46G	0.986
C11U G18C C24G C46A	0.537
C11U A40G	0.866
C11U G38C	0.715
C11U A20C C29G A42G G56C G58A	≤ 0.5
C11U A15G C27G A45U	≤ 0.5
C11U A21U A69C	0.772
C11U A40U C46A	0.74
C11U A40U C46U	0.637
C11U C31A A57C	≤ 0.5
C11G U26C	0.569
C11G U32G C33U A37U	≤ 0.5
C11U A70G	0.978
C11U A15G A43U	0.666

Variant	yeast fitness
C11U A42C A69U	0.773
C11U A14C A40C G44C C55G	≤ 0.5
C11U A40U G67A	≤ 0.5
C11U A14C U54A	≤ 0.5
C11U C27U C31U A36C G44C A45G G56C	≤ 0.5
C11U A15U C22U	0.507
C11U A15C C27A G39C G67U	≤ 0.5
C11U G17C C30A C33G C61U	0.581
C11U C31G C34G A43U G68C A69G	0.532
C11G U19G	0.577
C11U A37G A57G A70C	≤ 0.5
C11U G12A C24U C34G	≤ 0.5
C11G U19A A21G C27U G39C	≤ 0.5
C11U C30A U32G C49U C55G	≤ 0.5
C11G U19A C22G G68C	≤ 0.5
C11U G23A C33G A69C	≤ 0.5
C11U A21U	1.02
C11U A21G	0.922
C11U G23C C31G C60G A65U	≤ 0.5
C11U C24G C29U G50A G58C G63A C66U G68A	≤ 0.5
C11U G44A	1.03
C11U G44C	0.974
C11U G25C A40U C49U	≤ 0.5
C11G U16A U28C C29U G39A U59G G67U	≤ 0.5

Variant	yeast fitness
C11U A20G U35A	≤ 0.5
C11U A15C C27A G39C G63U U64A	≤ 0.5
C11U C29U A57U C61U	≤ 0.5
C11U A20C C29A C31U U32C A65C	≤ 0.5
C11U A43U C66U	0.555
C11G U28A G39A G48A G67A	≤ 0.5
C11U G18A A36U G48C	≤ 0.5
C11U C30A G51A G67A	≤ 0.5
C11U C24G C27G A65U	0.576
C11U G17A	0.961
C11U A15U C27G A40C	≤ 0.5
C11U A15U C34A	0.588
C11U C62G G63A	0.529
C11U C34G G50C	0.576
C11G U26A U53A	≤ 0.5
C11U C22G C30U U54C	≤ 0.5
C11U A15C C30U A42C	≤ 0.5
C11G U35A G68C	≤ 0.5
C11U A40G C61G	≤ 0.5
C11U A57U A69U	0.613
C11U C66A	0.65
C11U C66G	0.745
C11U C34G A37U	≤ 0.5
